# According to ChEMBL document CHEMBL4422614 (Eur J Med Chem, 2019):
# Activity calls are given as the source filed them. The rule behind the calls is not given here.
# Tests used:
# [1] = Antioxidant activity assessed as trolox equivalent of AAPH-induced radical scavenging activity at 10 to 20 uM preincubated for 10 mins followed by AAPH addition measured every minute for 120 mins by ORAC fluorescein assay; type: functional
# Outline: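 ORAC values are expressed as trolox equivalents, mean ± SD of three independent experiments.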
# [2] = target: 3',5'-cyclic-AMP phosphodiesterase 4D (Homo sapiens, UniProt Q08499); assay: Inhibition of human PDE4D2 (86 to 413 residues) catalytic domain using [3H]-cAMP as substrate after 15 mins by liquid scintillation counting method
# 3',5'-cyclic-AMP phosphodiesterase 4D, sequence (Q08499 whole entry, the tested form may be a part): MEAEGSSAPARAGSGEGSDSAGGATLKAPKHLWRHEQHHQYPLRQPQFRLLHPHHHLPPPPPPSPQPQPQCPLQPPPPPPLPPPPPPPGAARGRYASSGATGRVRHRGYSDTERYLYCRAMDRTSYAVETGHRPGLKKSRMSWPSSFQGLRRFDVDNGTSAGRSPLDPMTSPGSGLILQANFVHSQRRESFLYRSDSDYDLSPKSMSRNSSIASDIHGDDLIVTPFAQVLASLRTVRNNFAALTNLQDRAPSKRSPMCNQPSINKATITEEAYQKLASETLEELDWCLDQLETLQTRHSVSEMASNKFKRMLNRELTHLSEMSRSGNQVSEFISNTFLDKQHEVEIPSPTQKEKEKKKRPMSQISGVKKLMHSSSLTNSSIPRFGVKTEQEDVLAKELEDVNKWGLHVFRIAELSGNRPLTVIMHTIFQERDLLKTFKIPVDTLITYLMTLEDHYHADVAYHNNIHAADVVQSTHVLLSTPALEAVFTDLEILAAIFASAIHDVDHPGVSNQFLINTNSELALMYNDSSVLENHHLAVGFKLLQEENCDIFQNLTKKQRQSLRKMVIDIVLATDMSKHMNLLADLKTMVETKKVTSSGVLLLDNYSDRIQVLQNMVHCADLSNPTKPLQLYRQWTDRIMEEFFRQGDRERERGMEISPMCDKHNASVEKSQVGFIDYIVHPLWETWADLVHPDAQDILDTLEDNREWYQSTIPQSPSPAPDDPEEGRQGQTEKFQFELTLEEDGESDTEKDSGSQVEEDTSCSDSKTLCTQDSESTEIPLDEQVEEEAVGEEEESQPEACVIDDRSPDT
# [3] = Metal chelating activity assessed as inhibition of Cu(II)-induced amyloid beta (1 to 42 residues) aggregation at 25 uM after 24 hrs by thioflavin-T fluorescence assay (reference value: 156%); parameters: scale not given: the % may be the effect or the level left
# Outline: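 Aβ1-42 was incubated with CuSO4 with or without compound, and thioflavin T fluorescence was read. Fluorescence is given as percent of Aβ alone, as mean ± SD of three independent experiments.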
# [4] = system: Mus musculus; assay: Cognition enhancement activity in amyloid beta (25 to 35 residues) induced C57BL/6J mouse model of Alzheimer's disease assessed as swimming path length in virtual platform at 30 mg/kg/day, ig administered for 26 consecutive days by Morris water maze test (10.2 +/- 3.2 cm); type: functional
# Outline: (§1)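 Mice were randomized into 7 groups. All except sham got an ICV injection of Aβ25-35 (3 nmol); sham got the same volume of saline ICV. Dosing was intragastric daily for 26 days, with 0.5% CMC-Na as vehicle for sham and model. Body weight, diarrhea and emesis-like behavior were monitored.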
# [5] = system: Mus musculus; assay: (§2) Neuroprotection in amyloid beta (25 to 35 residues) induced C57BL/6J mouse model of Alzheimer's disease assessed as reduction in ratio of apoptotic neuron in DG hippocampus region at 30 mg/kg/day, ig administered for 26 consecutive days by hematoxylin and eosin staining-based light microscopic analysis (reference value: 55.8 +/- 7.2%); type: ADME, organism-based; parameters: scale not given: the % may be the effect or the level left; details: in vivo, po
# Outline: (§3)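 Hippocampal CA1, CA3 and DG neurons were stained with H&E after the Aβ25-35 ICV model and 26-day intragastric dosing. Denatured cell index = denatured cells/total cells, n = 5. Values are mean ± SD, two-way ANOVA versus model.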
# [6] = Drug metabolism in Sprague-Dawley rat liver microsomes assessed as metabolic rate up to 180 mins in presence of NADPH by UV-based LC-MS/MS analysis; type: ADME, Microsome; details: 3 h
# [7] = system: Mus musculus; assay: Cognition enhancement activity in amyloid beta (25 to 35 residues) induced C57BL/6J mouse model of Alzheimer's disease assessed as swimming speed at 30 mg/kg/day, ig administered for 26 consecutive days by Morris water maze test (reference value: 15.6 +/- 2.4 cm/sec); type: functional; outline: as §1
# [8] = Metal chelating activity assessed as inhibition of Cu(II)-induced amyloid beta (1 to 42 residues) aggregation at 25 uM after 24 hrs by TEM assay
# Outline: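 Samples were prepared as for the ThT assay. 10 µL aliquots were applied to carbon-coated copper grids for 2 min, then stained with 3% phosphotungstic acid for 2 min and imaged by transmission electron microscopy.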
# [9] = system: Mus musculus; assay: Cognition enhancement activity in amyloid beta (25 to 35 residues) induced C57BL/6J mouse model of Alzheimer's disease assessed as swimming time in effective region at 30 mg/kg/day, ig administered for 26 consecutive days by Morris water maze test (4.3 +/- 1.3 sec); type: functional; outline: as §1
# [10] = system: Mus musculus; assay: as §2, with “CA3” for “DG”, “80.2” for “55.8”, “8.6%)” for “7.2%)”; type: ADME, organism-based; parameters: scale not given: the % may be the effect or the level left; details: in vivo, po; outline: as §3
# [11] = in vitro; details: PAMPA
# [12] = in vitro; details: Sprague-Dawley, rat
# [13] = system: Mus musculus; assay: Cognition enhancement activity in amyloid beta (25 to 35 residues) induced C57BL/6J mouse model of Alzheimer's disease assessed as swimming speed at 4 mg/kg/day, ig administered for 26 consecutive days by Morris water maze test (reference value: 15.6 +/- 2.4 cm/sec); type: functional; outline: as §1
# [14] = system: Mus musculus; assay: Neuroprotection in C57BL/6J mouse model of amyloid beta (25 to 35 residues) induced Alzheimer's disease assessed as reduction in ratio of apoptotic neuron in CA1 hippocampus region at 30 mg/kg/day, ig administered for 26 consecutive days by hematoxylin and eosin staining-based light microscopic analysis (reference value: 40.6 +/- 12.5%); type: ADME, organism-based; parameters: scale not given: the % may be the effect or the level left; details: in vivo, po; outline: as §3
# [15] = system: Mus musculus; assay: Cognition enhancement activity in amyloid beta (25 to 35 residues) induced C57BL/6J mouse model of Alzheimer's disease assessed as decrease in escape latancy at 30 mg/kg/day, ig administered for 26 consecutive days by Morris water maze test; type: functional, organism-based; outline: as §1
# [16] = Metal chelating activity assessed as inhibition of Cu2+-induced amyloid beta (1 to 42 residues) aggregation at 25 uM after 24 hrs by thioflavin-T fluorescence assay (reference value: 156%); parameters: scale not given: the % may be the effect or the level left
# Outline: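 Aβ1-42 was incubated with Cu(II) (CuSO4) with or without compound, and thioflavin T fluorescence was read. The Aβ-alone signal was set as 100%. Mean ± SD of three independent experiments.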
# [17] = system: SH-SY5Y; assay: Cytotoxicity against human SH-SY5Y cells assessed as effect on cell viability at 10 uM after 24 hrs by MTT assay; type: cell-based
# Outline: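 SH-SY5Y viability was measured by MTT after exposure to compounds at 10 µM. Results are percent of vehicle control from three independent experiments.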
structure (smiles),measurement,setting,value
COc1ccc(NC(=O)c2ccc3cccc(O)c3n2)cc1OC1CCCC1,Activity,[1],1.98 equiv
same,IC50,[2],4.15 µM
Oc1c(I)cc(Cl)c2cccnc12 [CLIOQUINOL],Activity,[1],0.6 equiv
same,Activity,[3],66%
same,Activity,[4],18 cm
same,Activity,[5],19.7%
same,K,[6],0.0194 min⁻¹
same,Activity,[7],16 cm/s
same,Activity,[8],Active
same,Time,[9],5.8 s
same,Activity,[10],37.8%
same,"Papp at 10 h, 100 ug/ml",[11],5.2 ×10⁻⁶ cm/s
same,half-life,[12]; liver microsomes,35.8 min
same,Activity,[13],Active
same,Activity,[14],24.2%
same,Activity,[15],Active
COc1ccc(C(=O)Nc2cc(I)c(O)c3ncccc23)cc1OC,Activity,[1],1.3 equiv
same,IC50,[2],7.36 µM
COc1ccc(NC(=O)c2ccc3c(Cl)cc(Cl)c(O)c3n2)cc1OC1CCCC1,Activity,[1],1.29 equiv
same,IC50,[2],6.78 µM
COc1ccc(NC(=O)c2ccc3c(Cl)cc(Cl)c(O)c3n2)cc1OC,Activity,[1],1.05 equiv
same,IC50,[2],8.07 µM
COc1ccc(NC(=O)c2ccc3cccc(O)c3n2)cc1OC,Activity,[1],1.03 equiv
same,IC50,[2],4.32 µM
Cl.O=C(Nc1cc(Cl)c(O)c2ncccc12)c1ccc(OC(F)F)c(OCC2CC2)c1,Activity,[16],82%
same,Activity,[1],0.74 equiv
same,Activity,[17],Toxic
same,IC50,[2],3.83 µM
COc1cc2c(cc1OC)C(=O)C(CC1CCN(Cc3ccccc3)CC1)C2 (stereo not given) [DONEPEZIL],K,[6],0.00917 min⁻¹
same,half-life,[12]; microsomes,75.6 min
